Reference: ChEMBL document CHEMBL1125259, “Lipophilic glycosyl phosphotriester derivatives of AZT: synthesis, NMR transmembrane transport study, and antiviral activity” (1991)

How the values were obtained:
CCRF-CEM [1] = test: Concentration that reduced by 50% the HIV induced CPE (cytopathic effect) on day 19.; type: functional; conditions: Homo sapiens, 456 h, read-out: ED50 (the source's name)
Summary of the method: (§1)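 CEM-C113 cells (1×10^5 cells/mL) were infected with HIV-1 LAV-Bru or mock-infected, with compound dilutions in triplicate, for at least 7 days. Medium with or without drug was renewed every 3–4 days for longer runs. MTT absorbance was read at 540 nm. CD50 = 50% reduction of mock-infected absorbance; ED50 = dose giving 50% protection from CPE. Values are averages of at least two experiments.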

CCRF-CEM [2] = test: Concentration that reduced by 50% the HIV induced CPE (cytopathic effect) on day 7.; type: functional; conditions: Homo sapiens, 168 h, read-out: ED50 (the source's name); summary of the method: as §1
CCRF-CEM [3] = test: Concentration required to reduce the viability of uninfected cells (CEM-CL13) by 50% on day 11.; type: functional; conditions: Homo sapiens, 264 h, read-out: CD50 (the source's name); summary of the method: as §1
CCRF-CEM [4] = test: Concentration required to reduce the viability of uninfected cells (CEM-CL13) by 50% on day 19.; type: functional; conditions: Homo sapiens, 456 h, read-out: CD50 (the source's name); summary of the method: as §1
CCRF-CEM [5] = test: Concentration required to reduce the viability of uninfected cells (CEM-CL13) by 50% on day 22.; type: functional; conditions: Homo sapiens, 528 h, read-out: CD50 (the source's name); summary of the method: as §1
[6] = biological target: Human immunodeficiency virus type 1 reverse transcriptase (Human immunodeficiency virus 1) (UniProt Q72547); test: Compound ability to inhibit the production of HIV reverse transcriptase (RT) in preinfected PBL (peripheral blood lymphocytes) at 21 days at a concentration 1 uM; type: functional
Summary of the method: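 PBL were infected with HIV-1 for 1 h at 37 °C, washed twice, and resuspended in complete medium with 10% interleukin-2 and anti-human α-interferon (1000 units/mL). Cells were plated at 1×10^6 cells/well with or without compound. At each time point, 50 µL supernatant was taken for RT assay ([³H]dTTP incorporation, cpm).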

[7] = biological target: Human immunodeficiency virus type 1 reverse transcriptase (Human immunodeficiency virus 1) (UniProt Q72547); test: Compound ability to inhibit the production of HIV reverse transcriptase (RT) in culture supernatant of CEM-CL13 on at 15 days at a concentration 0.2 uM; type: functional
Summary of the method: (§2)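 CEM-C113 cells in RPMI 1640 with 5% heat-inactivated FCS and polybrene (2 µg/mL) were plated at 1×10^5 cells/mL with compound in PBS, in triplicate, and infected with HIV-1 LAV-Bru. From day 7, every 3–4 days, fresh medium with or without drug was added and 50 µL supernatant was taken for RT microassay. The RT microassay used poly(rA)-oligo(dT) and (methyl-³H)dTTP for 1 h at 37 °C, with TCA precipitation, read as cpm/50 µL.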

[8] = biological target: Human immunodeficiency virus type 1 reverse transcriptase (Human immunodeficiency virus 1) (UniProt Q72547); test: Compound ability to inhibit the production of HIV reverse transcriptase (RT) in culture supernatant of CEM-CL13 on at 15 days at a concentration 1 uM; type: functional; summary of the method: as §2
[9] = biological target: Human immunodeficiency virus type 1 reverse transcriptase (Human immunodeficiency virus 1) (UniProt Q72547); test: Compound ability to inhibit the production of HIV reverse transcriptase (RT) in culture supernatant of CEM-CL13 on at 22 days at a concentration 1 uM; type: functional; summary of the method: as §2
[10] = biological target: Human immunodeficiency virus type 1 reverse transcriptase (Human immunodeficiency virus 1) (UniProt Q72547); test: Compounds were evaluated for anti-RT activity at 7 days of culture; type: functional
Summary of the method: (§3)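 HIV-1 (12 500 CCID50) was preincubated with compound at 25 µM final for 60 min at 37 °C, pelleted by ultracentrifugation and resuspended. RT was measured at once with poly(rA)-oligo(dT) and ³H-dTTP (1 h, 37 °C, cpm). Treated virus was then put on CEM-C113 cells for 60 min and replaced with compound-free medium. Supernatant RT was read at days 7 and 9.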

[11] = biological target: Human immunodeficiency virus type 1 reverse transcriptase (Human immunodeficiency virus 1) (UniProt Q72547); test: Compounds were evaluated for anti-RT activity at 9 days of culture; type: functional; summary of the method: as §3
[12] = biological target: Human immunodeficiency virus type 1 reverse transcriptase (Human immunodeficiency virus 1) (UniProt Q72547); test: Compounds were evaluated for anti-RT activity by MTT dose and % cell / viability was reported at 9 days of culture; type: functional
Summary of the method: (§4)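 HIV-1 was preincubated with compound at 25 µM for 60 min at 37 °C, pelleted, and added to CEM-C113 cells (1×10^5 cells/mL) for 60 min at 37 °C. Medium was then replaced without compound. At days 7 and 9, viability was read by MTT assay on 100 µL of cell suspension.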

[13] = biological target: Human immunodeficiency virus type 1 reverse transcriptase (Human immunodeficiency virus 1) (UniProt Q72547); test: Percent inhibition evaluated for anti-RT activity at 0 days of culture; type: functional; set-up: concentration or dose not given beside the values; conditions: concentration not given here; summary of the method: as §3
[14] = biological target: Human immunodeficiency virus type 1 reverse transcriptase (Human immunodeficiency virus 1) (UniProt Q72547); test: Percent inhibition measured as the production of HIV reverse transcriptase (RT) in culture supernatant of monocytic U937 on at 11 days at a concentration 0.2 uM; type: functional
Summary of the method: (§5)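 HIV-1-infected monocytic U937 cultures were kept up to 14 days with compound. Supernatant RT activity was measured as for CEM-C113, as [³H] cpm/50 µL. % inhibition = 100 − 100 × (cpm of treated samples / cpm of control virus).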

[15] = biological target: Human immunodeficiency virus type 1 reverse transcriptase (Human immunodeficiency virus 1) (UniProt Q72547); test: Percent inhibition measured as the production of HIV reverse transcriptase (RT) in culture supernatant of monocytic U937 on at 14 days at a concentration 0.2 uM; type: functional
Summary of the method: (§6)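 U937 cells in RPMI 1640 with 5% heat-inactivated FCS, penicillin, streptomycin and polybrene (2 μg/mL), 37 °C, 5% CO2. Infected with HIV-1 LAV-Bru; compounds diluted in PBS. 50 μL supernatant aliquots were assayed for RT: 1 h, 37 °C, pH 7.8, Mg2+, poly(rA)-oligo(dT), [3H]dTTP, TCA-pyrophosphate stop, filter counting. % inhibition = 100 − 100 × (treated cpm / virus-control cpm).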

[16] = biological target: Human immunodeficiency virus type 1 reverse transcriptase (Human immunodeficiency virus 1) (UniProt Q72547); test: Percent inhibition measured as the production of HIV reverse transcriptase (RT) in culture supernatant of monocytic U937 on at 7 days at a concentration 0.2 uM; type: functional; summary of the method: as §6
[17] = biological target: Human immunodeficiency virus type 1 reverse transcriptase (Human immunodeficiency virus 1) (UniProt Q72547); test: Compounds were evaluated for anti-RT activity by MTT dose and %protection was reported at 9 days of culture; type: functional; summary of the method: as §4
[18] = biological target: Human immunodeficiency virus type 1 reverse transcriptase (Human immunodeficiency virus 1) (UniProt Q72547); test: Compound ability to inhibit the production of HIV reverse transcriptase (RT) in culture supernatant of monocytic U937 on at 14 days at a concentration 5 uM; type: functional; summary of the method: as §5
[19] = biological target: Human immunodeficiency virus type 1 reverse transcriptase (Human immunodeficiency virus 1) (UniProt Q72547); test: Compound ability to inhibit the production of HIV reverse transcriptase (RT) in culture supernatant of monocytic U937 on at 11 days at a concentration 5 uM; type: functional; summary of the method: as §5
[20] = biological target: Human immunodeficiency virus type 1 reverse transcriptase (Human immunodeficiency virus 1) (UniProt Q72547); test: Compound ability to inhibit the production of HIV reverse transcriptase (RT) in culture supernatant of CEM-CL13 on at 22 days at a concentration 5 uM; type: functional; summary of the method: as §2
[21] = biological target: Human immunodeficiency virus type 1 reverse transcriptase (Human immunodeficiency virus 1) (UniProt Q72547); test: Compound ability to inhibit the production of HIV reverse transcriptase (RT) in culture supernatant of CEM-CL13 on at 7 days at a concentration 5 uM; type: functional; summary of the method: as §2
[22] = biological target: Human immunodeficiency virus type 1 reverse transcriptase (Human immunodeficiency virus 1) (UniProt Q72547); test: Percent inhibition measured as the production of HIV reverse transcriptase (RT) in culture supernatant of monocytic U937 on at 11 days at a concentration 5 uM; type: functional; summary of the method: as §6
[23] = biological target: Human immunodeficiency virus type 1 reverse transcriptase (Human immunodeficiency virus 1) (UniProt Q72547); test: Percent inhibition measured as the production of HIV reverse transcriptase (RT) in culture supernatant of monocytic U937 on at 7 days at a concentration 5 uM; type: functional; summary of the method: as §6
[24] = biological target: Human immunodeficiency virus type 1 reverse transcriptase (Human immunodeficiency virus 1) (UniProt Q72547); conditions: at 25 µM
[25] = biological target: Human immunodeficiency virus type 1 reverse transcriptase (Human immunodeficiency virus 1) (UniProt Q72547); conditions: at 25 µM; remark: listed apart in the source

SMILES | EC50 (CCRF-CEM [1]) [nM] | EC50 (CCRF-CEM [2]) [nM] | CC50 (CCRF-CEM [3]) [µM] | CC50 (CCRF-CEM [4]) [µM] | CC50 (CCRF-CEM [5]) [µM] | Activity (c.p.m. 50ul-1) [6] | Activity (c.p.m. 50ul-1) [7] | Activity (c.p.m. 50ul-1) [10] | Activity (c.p.m. 50ul-1) [11] | Cell viability [12] [%] | inhibition [13] [%] | Protection [17] [%] | Activity (c.p.m. 50ul-1) [18] | Activity (c.p.m. 50ul-1) [19] | Activity (c.p.m. 50ul-1) [20] | Activity (c.p.m. 50ul-1) [21] | inhibition [22] [%] | inhibition [23] [%] | inhibition [24] [%] | inhibition [25] [%] | also measured
CCCCCCCCCCCCCCCCOP(=O)(OC[C@H]1OC(O)[C@H](O)[C@@H](O)[C@@H]1O)OC[C@H]1OC(n2cc(C)c(=O)[nH]c2=O)C[C@@H]1N=[N+]=[N-] (some centres not stated) | 1500 | 180 | 3 | 3.2 | 3.2 | 71100 | 1600 | 8000 | 13000 | 62 | 9 | 52 | – | – | – | – | – | – | – | – | Activity (c.p.m. 50ul-1) [8]: 750; Activity (c.p.m. 50ul-1) [9]: 33000; inhibition [14]: 0%; inhibition [15]: 14%; inhibition [16]: 0%
Cc1cn([C@H]2C[C@H](N=[N+]=[N-])[C@@H](COP(=O)(O)OC[C@H]3OC(O)[C@H](O)[C@@H](O)[C@@H]3O)O2)c(=O)[nH]c1=O (some centres not stated) | 700 | 200 | 35 | 38 | 35 | 16100 | 750 | 19000 | 28000 | 34 | 0 | 13 | 31400 | 211000 | 1500 | 1100 | 0 | 43 | 0 | 0 | –
Cc1cn([C@H]2C[C@H](N=[N+]=[N-])[C@@H](COP(=O)(O)OCCO[C@H]3O[C@H](CO)[C@@H](O)[C@H](O)[C@@H]3O)O2)c(=O)[nH]c1=O | 140 | 160 | 28 | 30 | 28 | 21300 | 2600 | 47000 | 39000 | 28 | 0 | 12 | 23000 | 192000 | 5500 | 1670 | 0 | 20 | 20 | 41 | –
Cc1cn([C@H]2C[C@H](N=[N+]=[N-])[C@@H](COP(=O)(O)OC[C@H]3OC(O)[C@@H](O)[C@@H](O)[C@@H]3O)O2)c(=O)[nH]c1=O (some centres not stated) | 200 | 130 | 28 | 24 | 24 | 33100 | 1700 | 24000 | 34000 | 36 | 0 | 22 | 24000 | 193000 | 12000 | 1500 | 0 | 46 | 2 | 0 | –
